This passage reports Activity results from ChEMBL document CHEMBL1122299, “Potential cerebral perfusion agents: synthesis and evaluation of a radioiodinated vinylalkylbarbituric acid analogue” (J Med Chem, 1983).

The species entered for one assay is Rattus norvegicus. In words: Uptake in the thyroid or any of the other tissues tested in rats; NS- No significant activity. The format is functional, organism-based. The following applies: Thyroid gland. The essentials:
(§1)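 Female Fischer 344 rats (10–12 weeks, 170–200 g, food and water ad libitum) received 7.95 μCi of the 125I-labeled barbiturate (sp act ~155 mCi/mmol) in filtered pH 7.4 phosphate buffer via lateral tail vein under ether anesthesia. Four rats per time point were killed at 2 min to 1 day. Thyroid and other organs were excised, rinsed, blotted, weighed and gamma-counted as % injected dose/g.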

Assay [1] is described as follows: In vivo deiodination was determined; Resistant. In kind it is functional, organism-based. Summed up: as §1

The source made the active and inactive calls. No cut-off for these calls is given here.

As for `CCOC(=O)C(CC)(CCC/C=C/I)C(=O)O` (configuration not stated), the result in the assay listed under Rattus norvegicus was inactive. The Activity entry in assay [1] is given as “Resistant”.
